Laboratory results taken from ChEMBL document CHEMBL1124658, “Conformationally restricted analogues of the muscarinic agent N-methyl-N-(1-methyl-4-pyrrolidino-2-butynyl)acetamide” (J Med Chem, 1989).
pEC50, pKd: −log10 of the molar value.

Tests used:
Cavia porcellus [1] = species: Cavia porcellus; assay: Maximum contractile response relative to that elicited by carbachol in guinea pig ileum; assay type: functional
How it was run: (§1)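 Guinea pig ileum in Tyrode (pH 7.4, 0.3 mM hexamethonium), 37 °C, isotonic contractions at 1 g tension; cumulative agonist concentration–response curves, concentration raised stepwise by a factor of 2.15; maximal contraction expressed relative to the carbachol maximum. Three determinations, each in triplicate.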

Cavia porcellus [2] = species: Cavia porcellus; assay: Equilibrium dissociation constant of the compound-receptor complex was determined by its ability to antagonize carbachol-induced contractions in the ileum (spasmolytic activity); assay type: functional
How it was run: (§2)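 Isolated guinea pig ileum in Tyrode solution (pH 7.4, 0.3 mM hexamethonium), 37 °C, isotonic recording at 1 g tension. Cumulative carbachol concentration–response curves (stepwise ×2.15) with at least three antagonist concentrations; dissociation constant from shifts, Schild slope checked where range allowed. Three determinations in triplicate.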

Mus musculus [3] = species: Mus musculus; assay: Antimuscarinic activity in intact mice was determined as the dose required to double the dose of oxotremorine inducing a predetermined tremor intensity.; assay type: functional
How it was run: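 Male Swiss–Webster mice (24–32 g), groups of six or more; antagonist given ip 200 μmol/kg, untreated controls. After 20 min, oxotremorine ED50 (iv) estimated by up-and-down method, end point intermittent spontaneous grade 2 tremor. Active compounds tested at two further doses; oxotremorine ED50 plotted against antagonist dose, dose doubling it found by linear regression.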

[4] = target: Muscarinic acetylcholine receptor; assay: Compound was tested for the concentration that inhibited the specific binding of (-)-[3H]-NMS to muscarinic acetylcholine receptor in the rat cerebral cortex.; assay type: tissue-based
How it was run: (§3)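 Rat (male Sprague–Dawley, 200–300 g) cerebral cortex homogenate, 10 mg wet tissue/mL in 50 mM Na–K phosphate pH 7.4. Incubated 30 min at 30 °C with 0.3 nM (–)-[3H]NMS plus unlabelled ligand; filtration assay. Nonspecific binding with 10 μM atropine. IC50 from one-site competition fit, corrected by Cheng–Prusoff to Ki; three experiments in triplicate.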

Cavia porcellus [5] = species: Cavia porcellus; assay: In vitro effective concentration required to elicit half-maximal contractile response in guinea pig ileum.
[6] = target: Muscarinic acetylcholine receptor; assay: Compound was tested for the concentration that inhibited the specific binding of (-)-[3H]-NMS to muscarinic receptor in the rat cerebral cortex.; assay type: tissue-based; how it was run: as §3
Cavia porcellus [7] = species: Cavia porcellus; assay: Dissociation constant of the compound-receptor complex.; assay type: functional
How it was run: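 Guinea pig ileum in Tyrode solution (pH 7.4) with 0.3 mM hexamethonium at 37 °C, contractions recorded isotonically at 1 g tension. Cumulative carbachol concentration–response curves were built in steps of a factor of 2.15, in the presence of at least three antagonist concentrations. Antagonism was analysed by Schild plots.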

Cavia porcellus [8] = species: Cavia porcellus; assay: Maximum contractile response relative to that elicited by carbachol.; assay type: functional; how it was run: as §1
Cavia porcellus [9] = species: Cavia porcellus; assay: In vitro effective concentration required to elicit half-maximal contractile response in guinea pig ileum.; remark: listed apart in the source
Mus musculus [10] = species: Mus musculus; assay: Antimuscarinic activity in intact mice was determined as the dose required to double the dose of oxotremorine inducing a predetermined tremor intensity; assay type: functional
How it was run: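 Male Swiss–Webster mice (24–32 g) were given the compound ip at 200 μmol/kg in groups of six or more, with six untreated controls. Twenty minutes later the oxotremorine ED50 (iv) was found by the up-and-down method, with intermittent spontaneous grade 2 tremor as end point. Active compounds were tested at two more doses, and the doubling dose came from linear regression of oxotremorine ED50 against antagonist dose.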

Cavia porcellus [11] = species: Cavia porcellus; assay: Equilibrium dissociation constant of the compound-receptor complex was determined by its ability to antagonize carbachol-induced contractions in the ileum (spasmolytic activity).; assay type: functional; how it was run: as §2
[12] = target: Muscarinic acetylcholine receptor; assay: Compound was tested for the concentration that inhibited the specific binding of (-)-[3H]-NMS to muscarinic receptor in the rat cerebral cortex; assay type: tissue-based; how it was run: as §3

| Compound | Emax (Cavia porcellus [1]) | pKd (Cavia porcellus [2]) | Tremorolytic dose (Mus musculus [3]) [µM/kg] | Ki [4] [µM] | other results |
| --- | --- | --- | --- | --- | --- |
| CC(=O)N1C(=O)CCC1C#CCN1CCCC1 (stereo not drawn) | 0 | 5.84 | 3.5 | 0.78 | – |
| CN1C(=O)CCC1C#CC[N+](C)(C)C.[I-] (stereo not drawn) | <0.6 | – | – | 145 | pEC50 (Cavia porcellus [5]): < 3.30 |
| CN1C(=O)CCC1C#CCN1CCCC1 (stereo not drawn) | – | – | 78.3 | – | Ki [6]: 18.3 µM; pKd (Cavia porcellus [7]): 4.34; Emax (Cavia porcellus [8]): 0 |
| C[N+](C)(C)CCOC(N)=O.[Cl-] [CARBACHOL] | – | – | – | – | pEC50 (Cavia porcellus [9]): 7.00; pKd (Cavia porcellus [7]): 4.82; Emax (Cavia porcellus [8]): 1 |
| CC(=O)N(C(C)=O)C(C)C#CCN1CCCC1 (stereo not drawn) | 0 | 6.55 | 3.2 | – | – |
| CN1[C@@H]2CC[C@H]1C[C@@H](OC(=O)C(CO)c1ccccc1)C2 (stereo partly drawn) [ATROPINE] | – | – | – | – | pKd (Cavia porcellus [7]): 9.05; Tremorolytic dose (Mus musculus [10]): 0.57 µM/kg |
| CC(=O)N1C(=O)CCC1C#CC[N+](C)(C)C.[I-] (stereo not drawn) | 0.78 | – | – | 6.4 | pEC50 (Cavia porcellus [5]): 4.87 |
| CC(=O)N(C)C(C)C#CCN1CCCC1 (stereo not drawn) | 0.83 | – | 0.6 | – | – |
| CC(=O)N1CCCC1C#CC[N+](C)(C)C.[I-] (stereo not drawn) | 0.8 | – | – | 6.1 | pEC50 (Cavia porcellus [5]): 5.12 |
| CC(=O)N1CCCC1C#CCN1CCCC1 (stereo not drawn) | 0 | 5.85 | – | – | Ki [6]: 0.67 µM; Tremorolytic dose (Mus musculus [10]): 6.3 µM/kg |
| CC(=O)N1C(=O)CCC1C#CCN(C)C (stereo not drawn) | 0 | 4.02 | 160 | 53.2 | – |
| CN(C)CC#CC1CCC(=O)N1C (stereo not drawn) | 0 | 3.30 | >200 | 204 | – |
| CC(=O)N1CCCC1C#CCN(C)C (stereo not drawn) | 0 | – | 119 | – | pKd (Cavia porcellus [11]): 3.90; Ki [12]: 25.4 µM |
